BindingDB's records for doi:10.1016/j.bmc.2013.06.068 (University of Maryland, 2013)

What was measured:
[1] = biological target: Delta-type opioid receptor (Homo sapiens, UniProt P41143); experiment: Displacement of [3H]DPDPE from human delta opioid receptor expressed in CHO cells after 120 mins by liquid scintillation counting
In short: (§1)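 Membranes from CHO cells stably expressing human μ, δ or κ opioid receptor. Radioligands: μ 1.3 nM [3H]DAMGO, δ 1.2 nM [3H]DPDPE, κ 1.7 nM [3H]U69,593; nonspecific with 1 μM of the matching unlabelled ligand.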

Mu-type opioid receptor = Mu-type opioid receptor (Homo sapiens, UniProt P35372); experiment: Displacement of [3H]DAMGO from human mu opioid receptor expressed in CHO cells after 120 mins by liquid scintillation counting; in short: as §1
[2] = biological target: Sigma non-opioid intracellular receptor 1 (Rattus norvegicus, UniProt Q9R0C9); experiment: Displacement of [3H](+)-pentazocine from sigma 1 receptor in rat brain homogenates after 120 mins by liquid scintillation counting
In short: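 σ1 sites labelled with 5 nM [3H](+)-pentazocine in rat brain homogenate; nonspecific binding defined with 10 μM haloperidol. Up to 12 competitor concentrations, incubated 120 min at 25 °C. Terminated by vacuum filtration onto PEI-soaked GF/B filters, bound radioactivity counted by liquid scintillation. Ki obtained by Cheng–Prusoff.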

[3] = biological target: Kappa-type opioid receptor (Homo sapiens, UniProt P41145); experiment: Displacement of [3H]U69,593 from human kappa opioid receptor expressed in CHO cells after 120 mins by liquid scintillation counting; in short: as §1
Sequence of Kappa-type opioid receptor (P41145 whole entry): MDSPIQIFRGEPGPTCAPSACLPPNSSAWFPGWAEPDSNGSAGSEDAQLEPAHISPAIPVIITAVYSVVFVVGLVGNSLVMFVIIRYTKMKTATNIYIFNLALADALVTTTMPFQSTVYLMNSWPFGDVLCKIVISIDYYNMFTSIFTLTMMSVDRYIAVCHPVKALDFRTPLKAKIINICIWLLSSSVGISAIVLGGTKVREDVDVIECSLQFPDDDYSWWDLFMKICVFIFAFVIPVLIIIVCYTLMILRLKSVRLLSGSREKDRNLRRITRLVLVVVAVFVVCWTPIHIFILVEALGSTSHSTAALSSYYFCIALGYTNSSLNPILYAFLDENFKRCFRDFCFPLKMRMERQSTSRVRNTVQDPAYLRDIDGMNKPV

Sequence of Mu-type opioid receptor (P35372 whole entry): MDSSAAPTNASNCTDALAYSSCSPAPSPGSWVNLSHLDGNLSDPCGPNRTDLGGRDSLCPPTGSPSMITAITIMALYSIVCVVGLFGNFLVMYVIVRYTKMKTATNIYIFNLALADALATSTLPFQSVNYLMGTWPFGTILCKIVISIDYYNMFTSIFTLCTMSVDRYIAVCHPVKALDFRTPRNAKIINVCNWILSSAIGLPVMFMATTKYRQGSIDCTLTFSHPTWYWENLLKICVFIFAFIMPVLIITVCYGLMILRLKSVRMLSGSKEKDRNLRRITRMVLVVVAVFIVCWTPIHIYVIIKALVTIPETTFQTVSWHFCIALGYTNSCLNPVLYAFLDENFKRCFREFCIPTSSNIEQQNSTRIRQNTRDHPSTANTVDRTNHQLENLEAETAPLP
Sequence of Sigma non-opioid intracellular receptor 1 (Q9R0C9 whole entry): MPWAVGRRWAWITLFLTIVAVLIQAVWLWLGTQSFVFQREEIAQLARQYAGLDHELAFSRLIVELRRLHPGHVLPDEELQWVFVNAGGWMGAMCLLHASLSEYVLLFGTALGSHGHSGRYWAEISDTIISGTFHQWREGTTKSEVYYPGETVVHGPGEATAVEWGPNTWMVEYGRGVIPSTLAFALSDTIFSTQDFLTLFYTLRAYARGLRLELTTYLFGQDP
Sequence of Delta-type opioid receptor (P41143 whole entry): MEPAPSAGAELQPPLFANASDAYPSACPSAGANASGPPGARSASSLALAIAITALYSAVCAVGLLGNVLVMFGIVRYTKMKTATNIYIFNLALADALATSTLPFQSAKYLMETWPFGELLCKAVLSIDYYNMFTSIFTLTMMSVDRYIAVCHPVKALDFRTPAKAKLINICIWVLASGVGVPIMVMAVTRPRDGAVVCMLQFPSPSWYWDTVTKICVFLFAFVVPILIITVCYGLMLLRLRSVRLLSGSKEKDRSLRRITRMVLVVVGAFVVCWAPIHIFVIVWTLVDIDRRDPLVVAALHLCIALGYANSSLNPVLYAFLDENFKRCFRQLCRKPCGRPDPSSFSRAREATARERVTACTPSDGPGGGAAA

| Ki [1] | Ki (Mu-type opioid receptor) | Ki [2] | Ki [3] | SMILES |
| --- | --- | --- | --- | --- |
| > 10000 nM | – | 19 nM | > 10000 nM | CN(CCCc1ccccc1)[C@H]1CCCC[C@@H]1O |
| > 10000 nM | 2300 nM | 59 nM | > 10000 nM | CN(C)[C@H]1CCCC[C@@H]1OCCCc1ccccc1 |

Continued, compound first:

| SMILES | Ki [1] | Ki (Mu-type opioid receptor) | Ki [2] | Ki [3] |
| --- | --- | --- | --- | --- |
| CN(CCc1ccccc1)[C@H]1CCCC[C@@H]1O | > 10000 nM | > 10000 nM | 120 nM | > 10000 nM |
| CN(C)[C@H]1CCCC[C@@H]1OC/C=C/c1ccccc1 | > 10000 nM | 4200 nM | 4.6 nM | > 10000 nM |
| CN(CCc1ccccc1)[C@H]1CCCC[C@@H]1OCCCc1ccccc1 | > 10000 nM | 1600 nM | 84 nM | – |
| CN(CCCc1ccccc1)[C@H]1CCCC[C@@H]1OCCCc1ccccc1 | 6200 nM | 3100 nM | 790 nM | 2200 nM |
